From ChEMBL document CHEMBL1938297, “Synthesis, radiofluorination and pharmacological evaluation of a fluoromethyl spirocyclic PET tracer for central σ1 receptors and comparison with fluoroalkyl homologs” (Bioorg Med Chem, 2012)

Legend:
Mus musculus [1] = test: Biodistribution in CD1 mouse fat at 300 kBq, iv after 60 mins by gamma counting; format: ADME, organism-based, Adipose tissue; conditions: in vivo, 1 h
In short: (§1)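 Female CD-1 mice received [18F]1 (300 kBq) i.v.; 3–6 animals per time point anesthetized at 5, 30, 60 or 120 min p.i., blood and urine collected, animals euthanized by cervical dislocation, organs dissected and weighed. Radioactivity counted in a calibrated gamma counter; % ID/g = tissue counts / initial dose counts / tissue weight; means with SD.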

Blood [2] = test: Biodistribution in CD1 mouse blood at 300 kBq, iv after 120 mins by gamma counting; format: ADME, organism-based; conditions: in vivo, 2 h; in short: as §1
Cerebellum [3] = test: Biodistribution in CD1 mouse cerebellum at 300 kBq, iv after 120 mins by gamma counting; format: ADME, organism-based; conditions: in vivo, 2 h; in short: as §1
Stomach [4] = test: Biodistribution in CD1 mouse stomach at 300 kBq, iv after 120 mins by gamma counting; format: ADME, organism-based; conditions: in vivo, 2 h
In short: (§2)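 Female CD-1 mice received the 18F tracer iv at 300 kBq in 0.9% NaCl containing 5% ethanol; 3–6 animals per time point (5, 30, 60, 120 min p.i.). Animals anaesthetized, blood and urine collected, killed by cervical luxation, organs dissected and weighed, counted in calibrated gamma counter. %ID/g = tissue counts / initial dose counts / tissue weight; mean with SD.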

Liver [5] = test: Biodistribution in CD1 mouse liver at 300 kBq, iv after 120 mins by gamma counting; format: ADME, organism-based; conditions: in vivo, 2 h; in short: as §2
Urinary bladder [6] = test: Biodistribution in CD1 mouse bladder at 300 kBq, iv after 120 mins by gamma counting; format: ADME, organism-based; conditions: in vivo, 2 h; in short: as §1
Mus musculus [7] = test: Biodistribution in CD1 mouse thymus at 300 kBq, iv after 120 mins by gamma counting; format: ADME, organism-based; conditions: in vivo, 2 h; in short: as §2
Femur = test: Biodistribution in CD1 mouse flushed femur at 300 kBq, iv after 120 mins by gamma counting; format: ADME, organism-based; conditions: in vivo, 2 h; in short: as §1
[8] = Chemical stability of the compound in phosphate-saline solution at pH 7.2 assessed as compound remaining after 2 hrs by radio-HPLC/TLC analysis; format: physicochemical; conditions: read-out: Stability
In short: (§3)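 Radiotracer incubated 120 min at 40 °C in 0.9% NaCl (pH 7.2), phosphate-saline (0.1 M sodium phosphate, 0.15 M NaCl, pH 7.2) or 0.01 M TRIS–HCl (pH 7.4 at 21 °C). Aliquots were taken at set times and analysed by radio-TLC on silica and by gradient radio-HPLC on RP-18 (MeCN/20 mM ammonium acetate, 254 nm), giving % unchanged tracer; n = 2.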

[9] = Chemical stability of the compound in 0.01 M Tris-HCl at pH 7.4 assessed as compound remaining after 2 hrs by radio-HPLC/TLC analysis; format: physicochemical; conditions: read-out: Stability; in short: as §3
[10] = Metabolic stability in CD1 mouse brain homogenates assessed as compound remaining at 191 MBq, iv after 30 mins by radio-HPLC/TLC analysis; format: ADME, organism-based; conditions: brain homogenate, read-out: Stability
In short: (§4)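 Female CD-1 mice were injected with the radiotracer via the tail vein and killed at 30 or 60 min p.i. Whole brains (n = 2 per time) were homogenised in 50 mM TRIS–HCl pH 7.4 at 4 °C and extracted twice with ice-cold acetonitrile. Concentrated extracts were analysed by radio-HPLC and radio-TLC to give % parent versus radiometabolites.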

[11] = Metabolic stability in CD1 mouse brain homogenate assessed as compound remaining at 191 MBq, iv after 60 mins by radio-HPLC/TLC analysis; format: ADME, organism-based; conditions: read-out: Stability; in short: as §4
Brain [12] = test: Drug metabolism in CD1 mouse brain homogenates assessed as radiometabolites at 191 MBq, iv after 30 mins by radio-HPLC/TLC analysis; format: ADME, organism-based; conditions: in vivo, 0.5 h; in short: as §4
Mus musculus [13] = test: Biodistribution in CD1 mouse lateral periaqueductal gray in brain saggital section at 24 MBq, iv at 45 mins by autoradiography; format: ADME, organism-based; conditions: in vivo, 0.75 h
In short: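 Ex vivo autoradiography: female CD-1 mouse given 18F tracer iv (24 MBq), killed 45 min p.i.; brain hemispheres frozen in isopentane (−35 °C), 12 µm sagittal cryostat sections thaw-mounted, air-dried and exposed to 18F-sensitive phosphor screens. Regional uptake compared with anterior olfactory bulb as nontarget region (target-to-nontarget ratio).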

Cerebellum [14] = test: Biodistribution in CD1 mouse cerebellum in brain saggital section at 24 MBq, iv at 45 mins by autoradiography; format: ADME, organism-based; conditions: in vivo, 0.75 h
In short: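 Female CD-1 mouse given [18F]1 (24 MBq) i.v. and sacrificed at 45 min. Brain hemispheres frozen in isopentane (−35 °C), cut into 12 µm sagittal cryosections, thaw-mounted, air-dried and exposed to 18F-sensitive storage phosphor screens. Anterior olfactory bulb served as nontarget region for target-to-nontarget ratios.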

Blood [15] = test: Biodistribution in CD1 mouse blood at 300 kBq, iv after 5 mins by gamma counting; format: ADME, organism-based; conditions: in vivo; in short: as §1
Cerebellum [16] = test: Biodistribution in CD1 mouse cerebellum at 300 kBq, iv after 5 mins by gamma counting; format: ADME, organism-based; conditions: in vivo; in short: as §1
Lung = test: Biodistribution in CD1 mouse lung at 300 kBq, iv after 5 mins by gamma counting; format: ADME, organism-based; conditions: in vivo; in short: as §2
Stomach [17] = test: Biodistribution in CD1 mouse stomach at 300 kBq, iv after 5 mins by gamma counting; format: ADME, organism-based; conditions: in vivo; in short: as §2
Mus musculus [18] = test: Biodistribution in CD1 mouse small intestine at 300 kBq, iv after 5 mins by gamma counting; format: ADME, organism-based; conditions: in vivo; in short: as §2
Mus musculus [19] = test: Biodistribution in CD1 mouse large intestine at 300 kBq, iv after 5 mins by gamma counting; format: ADME, organism-based; conditions: in vivo; in short: as §2
Kidney [20] = test: Biodistribution in CD1 mouse kidney at 300 kBq, iv after 5 mins by gamma counting; format: ADME, organism-based; conditions: in vivo; in short: as §2
Urinary bladder [21] = test: Biodistribution in CD1 mouse bladder at 300 kBq, iv after 5 mins by gamma counting; format: ADME, organism-based; conditions: in vivo; in short: as §1
Mus musculus [22] = test: Biodistribution in CD1 mouse gonads at 300 kBq, iv after 5 mins by gamma counting; format: ADME, organism-based, Gonad; conditions: in vivo; in short: as §1
Brain [23] = test: Biodistribution in CD1 mouse brain at 300 kBq, iv after 30 mins by gamma counting; format: ADME, organism-based; conditions: in vivo, 0.5 h; in short: as §1
Stomach [24] = test: Biodistribution in CD1 mouse stomach at 300 kBq, iv after 30 mins by gamma counting; format: ADME, organism-based; conditions: in vivo, 0.5 h; in short: as §2
[25] = Biodistribution in CD1 mouse intestinal content at 300 kBq, iv after 30 mins by gamma counting; format: ADME, organism-based, Intestine; conditions: in vivo, 0.5 h; in short: as §2
Liver [26] = test: Biodistribution in CD1 mouse liver at 300 kBq, iv after 30 mins by gamma counting; format: ADME, organism-based; conditions: in vivo, 0.5 h; in short: as §2
Kidney [27] = test: Biodistribution in CD1 mouse kidney at 300 kBq, iv after 30 mins by gamma counting; format: ADME, organism-based; conditions: in vivo, 0.5 h; in short: as §2
Pancreas = test: Biodistribution in CD1 mouse pancreas at 300 kBq, iv after 30 mins by gamma counting; format: ADME, organism-based; conditions: in vivo, 0.5 h; in short: as §2
Mus musculus [28] = test: Biodistribution in CD1 mouse adrenals at 300 kBq, iv after 30 mins by gamma counting; format: ADME, organism-based, Adrenal gland; conditions: in vivo, 0.5 h; in short: as §1
Mus musculus [29] = test: Biodistribution in CD1 mouse eye at 300 kBq, iv after 30 mins by gamma counting; format: ADME, organism-based; conditions: in vivo, 0.5 h; in short: as §1
Blood [30] = test: Biodistribution in CD1 mouse blood at 300 kBq, iv after 60 mins by gamma counting; format: ADME, organism-based; conditions: in vivo, 1 h; in short: as §1
Brain [31] = test: Biodistribution in CD1 mouse brain at 300 kBq, iv after 60 mins by gamma counting; format: ADME, organism-based; conditions: in vivo, 1 h; in short: as §1
Cerebellum [32] = test: Biodistribution in CD1 mouse cerebellum at 300 kBq, iv after 60 mins by gamma counting; format: ADME, organism-based; conditions: in vivo, 1 h; in short: as §1
Mus musculus [33] = test: Biodistribution in CD1 mouse adrenals at 300 kBq, iv after 60 mins by gamma counting; format: ADME, organism-based, Adrenal gland; conditions: in vivo, 1 h; in short: as §1

## [18F]CC1OC2(CCN(Cc3ccccc3)CC2)c2ccccc21 (stereo unspecified)
Mus musculus [1]
  Drug uptake: 2.02 % ID/g
Blood [2]
  Drug uptake: 0.15 % ID/g
Cerebellum [3]
  Drug uptake: 4.02 % ID/g
Stomach [4]
  Drug uptake: 1.9 % ID/g
Liver [5]
  Drug uptake: 3.95 % ID/g
Urinary bladder [6]
  Drug uptake: 5.58 % ID/g
Mus musculus [7]
  Drug uptake: 2.52 % ID/g
Femur
  Drug uptake: 1.29 % ID/g
[8]
  remaining at 2 h: 96.5%
[9]
  remaining at 2 h: 100%
[10]
  remaining at 0.5 h: 90%
[11]
  remaining at 1 h: 79%
Brain [12]
  Drug metabolism: Active
Mus musculus [13]
  Drug uptake: Active
Cerebellum [14]
  Drug uptake: Active
Blood [15]
  Drug uptake: 0.73 % ID/g
Cerebellum [16]
  Drug uptake: 8.2 % ID/g
Lung
  Drug uptake: 18.01 % ID/g
Stomach [17]
  Drug uptake: 2.62 % ID/g
Mus musculus [18]
  Drug uptake: 19.78 % ID/g
Mus musculus [19]
  Drug uptake: 0.91 % ID/g
Kidney [20]
  Drug uptake: 14.93 % ID/g
Urinary bladder [21]
  Drug uptake: 1.51 % ID/g
Mus musculus [22]
  Drug uptake: 3.26 % ID/g
Brain [23]
  Drug uptake: 4.56 % ID/g
Stomach [24]
  Drug uptake: 3.52 % ID/g
[25]
  Drug uptake: 0.4 % ID/g
Liver [26]
  Drug uptake: 6.68 % ID/g
Kidney [27]
  Drug uptake: 9.61 % ID/g
Pancreas
  Drug uptake: 16.03 % ID/g
Mus musculus [28]
  Drug uptake: 13.39 % ID/g
Mus musculus [29]
  Drug uptake: 2 % ID/g
Blood [30]
  Drug uptake: 0.16 % ID/g
Brain [31]
  Drug uptake: 2.99 % ID/g
Cerebellum [32]
  Drug uptake: 4.27 % ID/g
Mus musculus [33]
  Drug uptake: 7.48 % ID/g
